Format in all cases: functional
For test [1], the system named is Aphis craccivora. Put plainly: Insecticidal activity against Aphis craccivora (cowpea aphid) infested tender soybean shoots exposed to 10 mg/kg test compound solution assessed as insect mortality measured 24 hr post compound treatment. Conditions: Aphis craccivora, 24 h. The method in brief: (§1)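 Soybean tender shoots carrying 60 aphids were dipped in test solutions. Solutions were made from a 200 mg L^-1 stock in dimethylformamide, diluted with water containing TW-20. Insects were laboratory-reared, tests were held at 25±1 °C, and mortality was scored.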

In test [2] the test system is Aphis craccivora. Put plainly: Insecticidal activity against Aphis craccivora (cowpea aphid) infested tender soybean shoots exposed to 50 mg/kg test compound solution assessed as insect mortality measured 24 hr post compound treatment. The method in brief:
as §1

Test [3] deals with Culex pipiens pallens. Put plainly: Insecticidal activity against Culex pipiens pallens (mosquito) assessed as insect mortality at 100 ug/kg measured 1 day post compound treatment. Conditions: Culex pipiens, 24 h. The method in brief: (§2)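 Fourth-instar Culex pipiens pallens larvae, 20 per test, were laboratory-reared and placed in 100 mL of test solution made by adding 1 mL of compound dilution to 99 mL of water. Tests were held at 25±1 °C, percentage mortality was scored 1 day after treatment, and each test was run three times.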

The subject of test [4] is Plutella xylostella. Put plainly: Insecticidal activity against Plutella xylostella (diamondback moth) grown on compound pre-treated fresh cabbage leaves assessed as insect mortality at 5 mg/kg measured 3 days post compound treatment by leaf-dip method. Conditions: Plutella xylostella. The essentials:
(§3)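 Leaf-dip stomach-toxicity assay on laboratory-reared diamondback moth. Test solutions came from a 200 mg L^-1 stock in dimethylformamide, diluted with water containing TW-20. Control leaves were treated with water and dimethylformamide. Tests were held at 25±1 °C, percentage mortality was scored 3 days after treatment, and each treatment was run three times.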

In test [5] the test system is Plutella xylostella. As to the kind of experiment: Insecticidal activity against Plutella xylostella (diamondback moth) grown on compound pre-treated fresh cabbage leaves assessed as insect mortality at 10 mg/kg measured 3 days post compound treatment by leaf-dip method. Conditions: Plutella xylostella. The essentials:
as §3

Test [6] has as its system Plutella xylostella. Put plainly: Insecticidal activity against Plutella xylostella (diamondback moth) grown on compound pre-treated fresh cabbage leaves assessed as insect mortality at 200 mg/kg measured 3 days post compound treatment by leaf-dip method. The essentials:
as §3

Test [7] has as its system Aphis craccivora. Put plainly: Insecticidal activity against Aphis craccivora (cowpea aphid) infested tender soybean shoots exposed to 200 mg/kg test compound solution assessed as insect mortality measured 24 hr post compound treatment. The essentials:
as §1

For test [8], the system named is Plutella xylostella. As to the kind of experiment: Insecticidal activity against Plutella xylostella (diamondback moth) grown on compound pre-treated fresh cabbage leaves assessed as insect mortality at 25 mg/kg measured 3 days post compound treatment by leaf-dip method. To be noted: Plutella xylostella. The method in brief: as §3
The subject of test [9] is Aphis craccivora. As to the kind of experiment: Insecticidal activity against Aphis craccivora (cowpea aphid) infested tender soybean shoots exposed to 25 mg/kg test compound solution assessed as insect mortality measured 24 hr post compound treatment. The essentials: as §1
For test [10], the system named is Aphis craccivora. As to the kind of experiment: Insecticidal activity against Aphis craccivora (cowpea aphid) infested tender soybean shoots exposed to test compound solution assessed as insect mortality measured 24 hr post compound treatment. The method in brief:
as §1

The subject of test [11] is Aphis craccivora. As to the kind of experiment: Insecticidal activity against Aphis craccivora (cowpea aphid) infested tender soybean shoots exposed to 100 mg/kg test compound solution assessed as insect mortality measured 24 hr post compound treatment. The method in brief: as §1
The test system of test [12] is Culex pipiens pallens. Put plainly: Insecticidal activity against Culex pipiens pallens (mosquito) assessed as insect mortality at 50 ug/kg measured 1 day post compound treatment. To be noted: 24 h. The essentials:
as §2

For test [13], the system named is Culex pipiens pallens. As to the kind of experiment: Insecticidal activity against Culex pipiens pallens (mosquito) assessed as insect mortality at 25 ug/kg measured 1 day post compound treatment. To be noted: 24 h. The method in brief: as §2
Test [14] relates to Plutella xylostella. Put plainly: Insecticidal activity against Plutella xylostella (diamondback moth) grown on compound pre-treated fresh cabbage leaves assessed as insect mortality at 100 mg/kg measured 3 days post compound treatment by leaf-dip method. The essentials: as §3
The test system of test [15] is Aphis craccivora. Put plainly: Insecticidal activity against Aphis craccivora (cowpea aphid) infested tender soybean shoots exposed to 5 mg/kg test compound solution assessed as insect mortality measured 24 hr post compound treatment. To be noted: Aphis craccivora, 24 h. The essentials:
as §1

The subject of another test is Mythimna separata. As to the kind of experiment: Insecticidal activity against Mythimna separata (Oriental armyworm) grown on compound pre-treated corn leaves assessed as insect mortality at 200 mg/kg measured 3 days post compound treatment by leaf-dip method.
Test [16] has as its system Plutella xylostella. Put plainly: Insecticidal activity against Plutella xylostella (diamondback moth) grown on compound pre-treated fresh cabbage leaves assessed as insect mortality at 50 mg/kg measured 3 days post compound treatment by leaf-dip method. The method in brief: as §3
Test [17] deals with Aphis craccivora. Put plainly: Ratio of LC50 of ethiprole to LC50 of test compound against Aphis craccivora (cowpea aphid) infested tender soybean shoots exposed to test compound solution assessed as insect mortality measured 24 hr post compound treatment.
Test [18] has as its system Aphis craccivora. Put plainly: Insecticidal activity against Aphis craccivora (cowpea aphid) infested tender soybean shoots exposed to 2.5 mg/kg test compound solution assessed as insect mortality measured 24 hr post compound treatment. To be noted: Aphis craccivora, 24 h. The method in brief: as §1
The subject of test [19] is Plutella xylostella. As to the kind of experiment: Insecticidal activity against Plutella xylostella (diamondback moth) grown on compound pre-treated fresh cabbage leaves assessed as insect mortality at 2.5 mg/kg measured 3 days post compound treatment by leaf-dip method. The essentials: as §3
Test [20] relates to Culex pipiens pallens. As to the kind of experiment: Insecticidal activity against Culex pipiens pallens (mosquito) assessed as insect mortality at 5 ug/kg measured 1 day post compound treatment. To be noted: 24 h. The method in brief:
as §2

Test [21] concerns Culex pipiens pallens. Put plainly: Insecticidal activity against Culex pipiens pallens (mosquito) assessed as insect mortality at 10 ug/kg measured 1 day post compound treatment. Conditions: 24 h. The essentials:
as §2

With `CC[S+]([O-])c1c(C#N)nn(-c2c(Cl)cc(C(F)(F)F)cc2Cl)c1N` (configuration not stated) [ETHIPROLE], the figures for the mortality at 10 mg/kg with Aphis craccivora [1] and with Plutella xylostella [5] were 31% and 23%, respectively. Also, the mortality at 50 mg/kg with Aphis craccivora [2] and in the test with Plutella xylostella [16] was 100% in each case. In the test on Culex pipiens pallens [3], the mortality at 0.1 mg/kg was determined as 100%. The mortality at 5 mg/kg with Plutella xylostella [4] and in the test on Aphis craccivora [15] was 0% in each case. The mortality at 200 mg/kg with Plutella xylostella [6] worked out at 100%; with Aphis craccivora [7] it was 100%; with Mythimna separata, 0%. Moreover, the mortality at 25 mg/kg with Plutella xylostella [8] turned out to be 69%; in the test on Aphis craccivora [9], 100%. In addition, the LC50 in the test with Aphis craccivora [10] was determined as 11.7263 mg/kg. The mortality at 100 mg/kg with Aphis craccivora [11] and with Plutella xylostella [14] was 100% throughout. The mortality at 0.05 mg/kg in the test with Culex pipiens pallens [12] stood at 100%. Further, the mortality at 0.025 mg/kg in the test with Culex pipiens pallens [13] came out at 50%.

Consider `CCCOC(Nc1c([S+](C)[O-])c(C#N)nn1-c1c(Cl)cc(C(F)(F)F)cc1Cl)C(Cl)(Cl)Cl` (configuration not stated), for which the mortality at 10 mg/kg was determined as 100% in the test on Aphis craccivora [1] and 71% in the test on Plutella xylostella [5]. In the test with Aphis craccivora [17], the RatioLC50 is given as 4.3. For the same compound, the mortality at 50 mg/kg in the test on Aphis craccivora [2] and in the test on Plutella xylostella [16] was 100% throughout. Further, the mortality at 0.1 mg/kg in the test with Culex pipiens pallens [3] is 100%. Further, the mortality at 2.5 mg/kg in the test on Aphis craccivora [18] and in the test with Plutella xylostella [19] was 0% in each case. The mortality at 5 mg/kg amounted to 30% in the test with Plutella xylostella [4] and 91% in the test on Aphis craccivora [15]. Also, the mortality at 200 mg/kg with Plutella xylostella [6] turned out to be 100%; with Aphis craccivora [7], 100%; in the test with Mythimna separata it was 40%. The mortality at 25 mg/kg with Plutella xylostella [8] and with Aphis craccivora [9] was 100% each time. Moreover, in the test on Aphis craccivora [10], the LC50 came out at 2.7616 mg/kg. Besides, the mortality at 100 mg/kg in the test on Aphis craccivora [11] and in the test with Plutella xylostella [14] was 100% throughout. The mortality at 0.05 mg/kg in the test with Culex pipiens pallens [12] was 100%. In the test on Culex pipiens pallens [13], the mortality at 0.025 mg/kg worked out at 50%.

For `CCSc1c(C#N)nn(-c2c(Cl)cc(C(F)(F)F)cc2Cl)c1NC(OCCF)C(Cl)(Cl)Cl` (configuration not stated), the figures for the mortality at 10 mg/kg with Aphis craccivora [1] and in the test on Plutella xylostella [5] were 11% and 29%, respectively. Also, the mortality at 50 mg/kg in the test on Aphis craccivora [2] and in the test with Plutella xylostella [16] was 100% each time. For the same compound, the mortality at 0.1 mg/kg in the test on Culex pipiens pallens [3] turned out to be 100%. Further, the mortality at 5 mg/kg in the test on Plutella xylostella [4] and in the test on Aphis craccivora [15] was 0% each time. Also, the mortality at 0.005 mg/kg in the test on Culex pipiens pallens [20] amounted to 0%. The mortality at 200 mg/kg in the test with Plutella xylostella [6] was determined as 100%; in the test with Aphis craccivora [7] it was 100%; in the test with Mythimna separata, 20%. Moreover, the mortality at 0.01 mg/kg in the test with Culex pipiens pallens [21] was 100%. Also, the mortality at 25 mg/kg with Plutella xylostella [8] is 100%; in the test on Aphis craccivora [9] it was 29%. Moreover, the mortality at 100 mg/kg in the test with Aphis craccivora [11] and with Plutella xylostella [14] was 100% in each case. The mortality at 0.05 mg/kg in the test on Culex pipiens pallens [12] came to 100%. In addition, in the test on Culex pipiens pallens [13], the mortality at 0.025 mg/kg is 100%.

In the case of `COC(Nc1c([S+](C)[O-])c(C#N)nn1-c1c(Cl)cc(C(F)(F)F)cc1Cl)C(Cl)(Cl)Cl` (configuration not stated), the mortality at 10 mg/kg came out at 100% in the test on Aphis craccivora [1] and 91% with Plutella xylostella [5]. Besides, the RatioLC50 in the test with Aphis craccivora [17] was 4.2. Further, the mortality at 50 mg/kg in the test with Aphis craccivora [2] and in the test with Plutella xylostella [16] was 100% in each case. Besides, the mortality at 0.1 mg/kg with Culex pipiens pallens [3] came out at 100%. The mortality at 2.5 mg/kg in the test with Aphis craccivora [18] was 0%; in the test with Plutella xylostella [19], 34%. Moreover, the mortality at 5 mg/kg in the test with Plutella xylostella [4] and in the test on Aphis craccivora [15] was 88% each time. For the same compound, the mortality at 200 mg/kg with Plutella xylostella [6] and in the test on Aphis craccivora [7] was 100% in each case. In addition, the mortality at 25 mg/kg in the test on Plutella xylostella [8] and in the test on Aphis craccivora [9] was 100% throughout. Also, the LC50 in the test with Aphis craccivora [10] came to 2.8848 mg/kg. The mortality at 100 mg/kg in the test with Aphis craccivora [11] and in the test on Plutella xylostella [14] was 100% throughout. In addition, in the test on Culex pipiens pallens [12], the mortality at 0.05 mg/kg was determined as 50%.

Turning to `CCCOC(Nc1c([S+]([O-])CC)c(C#N)nn1-c1c(Cl)cc(C(F)(F)F)cc1Cl)C(Cl)(Cl)Cl` (configuration not stated), the values for the mortality at 10 mg/kg in the test with Aphis craccivora [1] and in the test on Plutella xylostella [5] were 100% and 44%, respectively. Also, in the test with Aphis craccivora [17], the RatioLC50 was determined as 7.9. The mortality at 50 mg/kg in the test with Aphis craccivora [2] and in the test on Plutella xylostella [16] was 100% each time. In addition, the mortality at 0.1 mg/kg in the test on Culex pipiens pallens [3] is 100%. Further, the mortality at 2.5 mg/kg was 89% in the test on Aphis craccivora [18] and 0% with Plutella xylostella [19]. Besides, the mortality at 5 mg/kg came to 27% with Plutella xylostella [4] and 100% with Aphis craccivora [15]. The mortality at 200 mg/kg in the test with Plutella xylostella [6] and in the test with Aphis craccivora [7] was 100% in each case. Further, the mortality at 25 mg/kg with Plutella xylostella [8] was 87%; with Aphis craccivora [9], 100%. The LC50 with Aphis craccivora [10] amounted to 1.4873 mg/kg. For the same compound, the mortality at 100 mg/kg in the test with Aphis craccivora [11] and with Plutella xylostella [14] was 100% each time. For the same compound, the mortality at 0.05 mg/kg in the test on Culex pipiens pallens [12] turned out to be 100%. Moreover, the mortality at 0.025 mg/kg with Culex pipiens pallens [13] amounted to 0%.

The values above are taken from ChEMBL document CHEMBL3044673, “Design, synthesis and insecticidal activity of novel phenylpyrazoles containing a 2,2,2-trichloro-1-alkoxyethyl moiety” (2010).
